Test results taken from ChEMBL document CHEMBL5154946, “Optimization of Peptide Linker-Based Fluorescent Ligands for the Histamine H1 Receptor” (J Med Chem, 2022).
Activity calls are given as the source filed them. The calls are words filed in the database; no cut-off is given here. Square brackets hold non-standard residues; d marks the D form. Peptide text beside a SMILES is read from it. * marks the point of attachment. X1 = O=C(COc1ccc(/C=C/C2=[N+]3C(=Cc4ccc(-c5cccs5)n4[B-]3(F)F)C=C2)cc1)*; Propanoyl(3-Pip(4-O-2-BnPh)) = O=C(CCN1CCC(Oc2ccccc2Cc2ccccc2)CC1)*; X3 = Cc1cc(C)n2c1C=C1C=CC(/C=C/c3ccc(OCC(=O)*)cc3)=[N+]1[B-]2(F)F; BODIPY(FL) = CC1=CC(C)=[N+]2C1=Cc1ccc(CCC(=O)*)n1[B-]2(F)F; X2 = O=C(CCC1=[N+]2C(=Cc3ccc(-c4cccs4)n3[B-]2(F)F)C=C1)*; βAla = NCCC(=O)O

Experiments:
Histamine H1 receptor [1] = molecular target: T1, Histamine H1 receptor (Homo sapiens, UniProt P35367); experiment: Displacement of VUF13816-based fluorescent ligand 1 from Nluc-tagged human H1R expressed in HEK293T cells assessed as fold change incubated for 2 hrs by NanoBRET competition binding assay; settings: filed as antagonist
Histamine H1 receptor [2] = molecular target: T1, Histamine H1 receptor; experiment: Binding affinity to human H1R expressed in CHO cells using Fluo-4AM as substrate incubated for 1 hrs by calcium mobilization assay based fluorometric analysis; format: cell-based; settings: filed as antagonist
Histamine H1 receptor [3] = molecular target: T1, Histamine H1 receptor; experiment: Binding affinity to human H1R expressed in CHO cells assessed as shift in histamine-mediated calcium response at 1 uM using Fluo-4AM as a substrate incubated for 1 hrs by calcium mobilization assay based fluorometric analysis; format: cell-based; settings: filed as antagonist
Histamine H1 receptor [4] = molecular target: T1, Histamine H1 receptor; experiment: Binding affinity to NLuc-tagged human H1R expressed in HEK293T cells assessed as association rate constant (kon) using furimazine as substrate measured after 90 mins by NanoBRET binding assay; format: cell-based; settings: filed as antagonist
Procedure, shortened: (§1)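 Live HEK293T cells expressing Nluc-tagged human H1R; fluorescent ligand added at several concentrations and BRET read in real time every min for 90 min at room temperature. kon and koff obtained from association kinetics; mean residence time taken as 1/koff. Values are means ± SEM of 4–5 separate experiments, each in triplicate.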

Histamine H1 receptor [5] = molecular target: T1, Histamine H1 receptor; experiment: Binding affinity to NLuc-tagged human H1R expressed in HEK293T cells assessed as dissociation rate constant (koff) using furimazine as substrate measured after 90 mins by NanoBRET binding assay; format: cell-based; settings: filed as antagonist
Procedure, shortened: as §1

Histamine H1 receptor [6] = molecular target: T1, Histamine H1 receptor; experiment: Binding affinity to NLuc-tagged human H1R expressed in HEK293T cells at assessed as ratio of association rate constant to dissociation rate constant by NanoBRET binding assay; format: cell-based; settings: filed as antagonist
Procedure, shortened: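 Real-time NanoBRET association kinetics on Nluc-H1R HEK293T cells. Several fluorescent ligand concentrations were tested, with BRET read every min for 90 min at room temperature. pKD was derived from kon/koff. Means ± SEM from 4–5 experiments in triplicate.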

[7] = Drug localization in plasma membrane of chinese hamster CHO cells expressing YFP-tagged H1R at 1 to 25 nM incubated for 30 min by confocal microscopy; format: ADME, cell membranes, Cricetulus griseus; settings: 0.5 h, 0.025 µM, dose 1-25 nM
Procedure, shortened: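 CHO cells expressing YFP-tagged H1R were incubated for 30 min at 37 °C with fluorescent ligand at 1, 5, 10 or 25 nM, with or without 10 μM mepyramine pretreatment to define nonspecific binding. Plasma membrane versus intracellular localization was judged by confocal imaging in red and green channels. Three independent experiments.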

Histamine H1 receptor [8] = molecular target: T1, Histamine H1 receptor; experiment: Binding affinity to human H1R expressed in CHO cells using Fluo-4AM as a substrate incubated for 45 mins by calcium mobilization assay based fluorometric analysis; format: cell-based; settings: filed as antagonist
Histamine H1 receptor [9] = molecular target: T1, Histamine H1 receptor; experiment: Displacement of VUF13816-based fluorescent ligand 1 from Nluc-tagged human H1R expressed in HEK293T cells incubated for 2 hrs by NanoBRET competition binding assay
[10] = molecular target: Histamine H3 receptor (Homo sapiens) (UniProt Q9Y5N1); experiment: Binding affinity to NLuc-tagged human H3R expressed in HEK293T cell homogenates at 1 uM using NanoGlo as substrate preincubated for 2 hrs followed by substrate addition measured after 5 min in presence of clobenpropit by NanoBRET saturation binding assay; settings: filed as antagonist, time 125.0 min
[11] = molecular target: Histamine H4 receptor (Homo sapiens) (UniProt Q9H3N8); experiment: Binding affinity to NLuc-tagged human H4R expressed in HEK293T cell homogenates at 1 uM using NanoGlo as substrate preincubated for 2 hrs followed by substrate addition measured after 5 min in presence of clobenpropit by NanoBRET saturation binding assay; settings: filed as antagonist, time 125.0 min
Histamine H4 receptor (Homo sapiens), sequence (Q9H3N8 whole entry): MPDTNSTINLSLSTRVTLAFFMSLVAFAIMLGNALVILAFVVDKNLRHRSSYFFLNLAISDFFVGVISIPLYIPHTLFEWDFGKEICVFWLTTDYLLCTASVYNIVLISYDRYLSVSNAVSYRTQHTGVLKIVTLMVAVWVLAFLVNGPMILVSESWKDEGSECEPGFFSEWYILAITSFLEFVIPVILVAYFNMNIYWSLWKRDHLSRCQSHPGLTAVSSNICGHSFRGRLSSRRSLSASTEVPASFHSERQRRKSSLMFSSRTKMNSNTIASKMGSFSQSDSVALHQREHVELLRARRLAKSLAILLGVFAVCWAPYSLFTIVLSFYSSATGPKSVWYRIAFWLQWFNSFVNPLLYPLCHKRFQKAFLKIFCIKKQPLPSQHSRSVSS

T1 sequence (P35367 whole entry): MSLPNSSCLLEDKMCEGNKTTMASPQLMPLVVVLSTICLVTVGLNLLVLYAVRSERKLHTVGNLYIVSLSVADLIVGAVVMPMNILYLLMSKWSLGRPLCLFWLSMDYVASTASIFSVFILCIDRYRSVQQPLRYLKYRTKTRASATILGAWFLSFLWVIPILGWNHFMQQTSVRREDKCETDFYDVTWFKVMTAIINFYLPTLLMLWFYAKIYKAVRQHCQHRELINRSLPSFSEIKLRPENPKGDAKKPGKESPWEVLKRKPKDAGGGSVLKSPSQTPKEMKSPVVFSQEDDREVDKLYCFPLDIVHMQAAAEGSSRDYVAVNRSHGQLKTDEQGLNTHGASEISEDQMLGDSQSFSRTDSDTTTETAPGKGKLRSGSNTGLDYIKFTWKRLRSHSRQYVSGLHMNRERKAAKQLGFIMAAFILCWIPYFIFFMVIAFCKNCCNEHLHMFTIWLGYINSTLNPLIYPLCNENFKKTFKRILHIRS
Histamine H3 receptor (Homo sapiens), sequence (Q9Y5N1 whole entry): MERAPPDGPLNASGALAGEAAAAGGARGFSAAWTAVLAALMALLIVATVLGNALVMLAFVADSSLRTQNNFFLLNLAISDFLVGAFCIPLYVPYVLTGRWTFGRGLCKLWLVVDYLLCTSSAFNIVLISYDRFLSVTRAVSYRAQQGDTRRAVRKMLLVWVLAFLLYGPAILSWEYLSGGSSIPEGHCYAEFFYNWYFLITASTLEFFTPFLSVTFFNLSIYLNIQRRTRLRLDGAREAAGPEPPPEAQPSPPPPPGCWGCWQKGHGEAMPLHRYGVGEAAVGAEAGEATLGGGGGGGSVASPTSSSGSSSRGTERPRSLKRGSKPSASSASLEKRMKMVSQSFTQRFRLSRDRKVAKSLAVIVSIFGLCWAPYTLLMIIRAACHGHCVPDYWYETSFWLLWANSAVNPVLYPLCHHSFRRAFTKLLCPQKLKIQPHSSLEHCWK

Row | SMILES | pKb (Histamine H1 receptor [2]) | Activity (Histamine H1 receptor [3]) | also measured
1 | CC(C)[C@H](NC(=O)CCN1CCC(Oc2ccccc2Cc2ccccc2)CC1)C(=O)N[C@@H](C)C(=O)N[C@@H](C)C(=O)N[C@H](Cc1ccccc1)C(N)=O ({Propanoyl(3-Pip(4-O-2-BnPh))}-VAA[dF]-NH2) |  |  | fold change (FC) (Histamine H1 receptor [1]): 2
2 | C[C@H](NC(=O)[C@H](C)NC(=O)[C@H](Cc1ccccc1)NC(=O)CCN1CCC(Oc2ccccc2Cc2ccccc2)CC1)C(=O)NCCC(=O)N[C@@H](CCCCNC(=O)CCC1=[N+]2C(=Cc3ccc(-c4cccs4)n3[B-]2(F)F)C=C1)C(N)=O ({Propanoyl(3-Pip(4-O-2-BnPh))}-FAA[βAla]K(X2)-NH2) | 6.44 | Active | 
3 | Cc1cc(C)n2c1C=C1C=CC(CCC(=O)NCCCC[C@H](NC(=O)CCNC(=O)[C@H](C)NC(=O)[C@H](C)NC(=O)[C@H](Cc3ccccc3)NC(=O)CCN3CCC(Oc4ccccc4Cc4ccccc4)CC3)C(N)=O)=[N+]1[B-]2(F)F ({Propanoyl(3-Pip(4-O-2-BnPh))}-FAA[βAla]K(BODIPY(FL))-NH2) | 7.46 | Active | 
4 | CC(C)[C@H](NC(=O)CCN1CCC(Oc2ccccc2Cc2ccccc2)CC1)C(=O)N[C@@H](CO)C(=O)N[C@@H](CC(N)=O)C(=O)NCCC(=O)N[C@@H](CCCCNC(=O)CCCCC[N+]1=C(/C=C/C=C/C=C2/N(C)c3ccc(S(=O)(=O)[O-])cc3C2(C)C)C(C)(C)c2cc(S(=O)(=O)O)ccc21)C(N)=O | 5.33 | Active | 
5 | Cc1cc(C)n2c1C=C1C=CC(CCC(=O)NCCCC[C@H](NC(=O)CCNC(=O)[C@H](CC(N)=O)NC(=O)[C@H](CO)NC(=O)[C@@H](NC(=O)CCN3CCC(Oc4ccccc4Cc4ccccc4)CC3)C(C)C)C(N)=O)=[N+]1[B-]2(F)F ({Propanoyl(3-Pip(4-O-2-BnPh))}-VSN[βAla]K(BODIPY(FL))-NH2) | 6.95 | Active | 
6 | CC(C)[C@H](NC(=O)CCN1CCC(Oc2ccccc2Cc2ccccc2)CC1)C(=O)N[C@@H](CO)C(=O)N[C@@H](CC(N)=O)C(=O)NCCC(=O)N[C@@H](CCCCNC(=O)CCC1=[N+]2C(=Cc3ccc(-c4cccs4)n3[B-]2(F)F)C=C1)C(N)=O ({Propanoyl(3-Pip(4-O-2-BnPh))}-VSN[βAla]K(X2)-NH2) | 6.52 | Active | 
7 | CC(C)[C@H](NC(=O)CCN1CCC(Oc2ccccc2Cc2ccccc2)CC1)C(=O)N[C@@H](CO)C(=O)N[C@@H](CC(N)=O)C(=O)NCCC(=O)N[C@@H](CCCCNC(=O)COc1ccc(/C=C/C2=[N+]3C(=Cc4ccc(-c5cccs5)n4[B-]3(F)F)C=C2)cc1)C(N)=O ({Propanoyl(3-Pip(4-O-2-BnPh))}-VSN[βAla]K(X1)-NH2) | 8.56 | Active | K (Histamine H1 receptor [4]): 0.839 10^6/M/min; K (Histamine H1 receptor [5]): 0.014 min⁻¹; pKd (Histamine H1 receptor [6]): 7.74; Drug uptake [7]: Active
8 | Cc1cc(C)n2c1C=C1C=CC(/C=C/c3ccc(OCC(=O)NCCCC[C@H](NC(=O)CCNC(=O)[C@H](C)NC(=O)[C@H](C)NC(=O)[C@H](Cc4ccccc4)NC(=O)CCN4CCC(Oc5ccccc5Cc5ccccc5)CC4)C(N)=O)cc3)=[N+]1[B-]2(F)F ({Propanoyl(3-Pip(4-O-2-BnPh))}-FAA[βAla]K(X3)-NH2) | 6.99 | Active | 
9 | Cc1cc(C)n2c1C=C1C=CC(/C=C/c3ccc(OCC(=O)NCCCC[C@H](NC(=O)CCNC(=O)[C@H](CC(N)=O)NC(=O)[C@H](CO)NC(=O)[C@@H](NC(=O)CCN4CCC(Oc5ccccc5Cc5ccccc5)CC4)C(C)C)C(N)=O)cc3)=[N+]1[B-]2(F)F ({Propanoyl(3-Pip(4-O-2-BnPh))}-VSN[βAla]K(X3)-NH2) | 6.96 | Active | 
10 | C[C@@H](NC(=O)CCN1CCC(Oc2ccccc2Cc2ccccc2)CC1)C(=O)N[C@H](C)C(=O)N[C@H](C)C(=O)NCCNC(=O)CCCCCNC(=O)COc1ccc(/C=C/C2=[N+]3C(=Cc4ccc(-c5cccs5)n4[B-]3(F)F)C=C2)cc1 (stereo in doubt) |  |  | pKb (Histamine H1 receptor [8]): 8.6
11 | CC(C)[C@H](NC(=O)CCN1CCC(Oc2ccccc2Cc2ccccc2)CC1)C(=O)N[C@@H](CO)C(=O)N[C@@H](CO)C(=O)N[C@H](Cc1ccccc1)C(N)=O ({Propanoyl(3-Pip(4-O-2-BnPh))}-VSS[dF]-NH2) |  |  | fold change (FC) (Histamine H1 receptor [1]): 2
12 | CC(C)[C@H](NC(=O)CCN1CCC(Oc2ccccc2Cc2ccccc2)CC1)C(=O)N[C@@H](CO)C(=O)N[C@@H](Cc1ccc(O)cc1)C(=O)N[C@@H](Cc1ccccc1)C(N)=O ({Propanoyl(3-Pip(4-O-2-BnPh))}-VSYF-NH2) |  |  | Ki (Histamine H1 receptor [9]): 437 nM
13 | C[C@H](NC(=O)[C@H](C)NC(=O)[C@H](Cc1ccccc1)NC(=O)CCN1CCC(Oc2ccccc2Cc2ccccc2)CC1)C(=O)NCCC(=O)N[C@@H](CCCCNC(=O)CCCCC[N+]1=C(/C=C/C=C/C=C2/N(C)c3ccc(S(=O)(=O)[O-])cc3C2(C)C)C(C)(C)c2cc(S(=O)(=O)O)ccc21)C(N)=O | 6.09 | Active | 
14 | CC(C)[C@H](NC(=O)CCN1CCC(Oc2ccccc2Cc2ccccc2)CC1)C(=O)N[C@@H](CO)C(=O)N[C@@H](Cc1ccc(O)cc1)C(=O)N[C@H](Cc1ccccc1)C(N)=O ({Propanoyl(3-Pip(4-O-2-BnPh))}-VSY[dF]-NH2) |  |  | fold change (FC) (Histamine H1 receptor [1]): 2
15 | C[C@H](NC(=O)[C@H](C)NC(=O)[C@H](Cc1ccccc1)NC(=O)CCN1CCC(Oc2ccccc2Cc2ccccc2)CC1)C(=O)NCCC(=O)N[C@@H](CCCCNC(=O)COc1ccc(/C=C/C2=[N+]3C(=Cc4ccc(-c5cccs5)n4[B-]3(F)F)C=C2)cc1)C(N)=O ({Propanoyl(3-Pip(4-O-2-BnPh))}-FAA[βAla]K(X1)-NH2) | 8.59 | Active | K (Histamine H1 receptor [4]): 0.686 10^6/M/min; K (Histamine H1 receptor [5]): 0.014 min⁻¹; pKd (Histamine H1 receptor [6]): 7.64
16 | CC(C)[C@H](NC(=O)CCN1CCC(Oc2ccccc2Cc2ccccc2)CC1)C(=O)N[C@@H](CO)C(=O)N[C@@H](C)C(=O)N[C@H](Cc1ccccc1)C(N)=O ({Propanoyl(3-Pip(4-O-2-BnPh))}-VSA[dF]-NH2) |  |  | fold change (FC) (Histamine H1 receptor [1]): 2
17 | N=C(NCc1ccc(Cl)cc1)SCCCc1c[nH]cn1 |  |  | Activity [10]: Active; Activity [11]: Active
18 | CC(C)[C@H](NC(=O)CCN1CCC(Oc2ccccc2Cc2ccccc2)CC1)C(=O)N[C@@H](CO)C(=O)N[C@@H](CC(N)=O)C(=O)N[C@@H](Cc1ccccc1)C(N)=O ({Propanoyl(3-Pip(4-O-2-BnPh))}-VSNF-NH2) |  |  | Ki (Histamine H1 receptor [9]): 89 nM
